Reference: PMC5935105 (Analytical biochemistry, 2018)

Experiments:
[1] = target: SOS-catalyzed nucleotide exchange on RAS (SOScat, K-RAS G12D) (Homo sapiens, UniProt Q07889); assay: SOS-catalyzed nucleotide exchange assay using BODIPY-GDP-loaded RAS; format: biochemical; settings: average of the two values of Table 1; 100 μM compound; normalized to API
Summary of the method: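 SOScat (residues 564–1049) with BODIPY-GDP-loaded RAS in 25 mM Tris pH 7.5, 50 mM NaCl, 1 mM MgCl2. Compound added at 10 s and unlabeled GTP at 120 s; fluorescence loss followed for 30 min. Rates come from single-exponential decay fits, normalized between SOS-catalyzed exchange without compound (0) and the maximal rate from the control compound on each plate (100).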

[2] = system: RAS-GTP levels in HeLa cells; assay: RAS-GTP levels in HeLa cells; format: cell-based; settings: 30 minutes, up to 200 μM compound
[3] = system: phospho ERK1/2 T202/Y204 levels in HeLa cells; assay: phospho ERK1/2 T202/Y204 levels in HeLa cells; format: cell-based; settings: 30 minutes; for phospho ERK levels at higher concentrations: higher concentrations (up to 200 μM); for phospho ERK levels at lower concentrations: lower concentrations of compound

Row | SMILES | Average Relative Rate of Nucleotide Exchange at 100 μM [1] [%] | RAS-GTP levels relative to DMSO control [2] | phospho ERK levels at higher concentrations [3] | phospho ERK levels at lower concentrations [3]
1 | N[C@@H](Cc1c[nH]c2ccccc12)C(=O)NC1CCN(Cc2c[nH]c3ccc(Cl)cc23)CC1 [API, (S)-2-amino-N-(1-((5-chloro-1H-indol-3-yl)methyl)piperidin-4-yl)-3-(1H-indol-3-yl)propanamide, reference compound] | 100 | increase in RAS-GTP levels was observed | inhibition of phospho ERK levels was observed | induction of phospho ERK levels
2 | CCCN1CCC(NCCC(c2ccccc2)c2ccccc2)CC1 [Compound 4, N-(3,3-diphenylpropyl)-1-propylpiperidin-4-amine] | 50.9 | did not cause an increase in RAS-GTP levels |  | 
3 | c1ccc(C(CCNC2CCNCC2)c2ccccc2)cc1 [Compound 4a, N-(3,3-diphenylpropyl)piperidin-4-amine] | 69.1 | increase in RAS-GTP levels was observed | inhibition of phospho ERK levels was observed | induction of phospho ERK levels
